In ChEMBL document CHEMBL2440094, “Thiazolidinone-peptide hybrids as dengue virus protease inhibitors with antiviral activity in cell culture” (J Med Chem, 2013):
The source made the active and inactive calls. No cut-off for these calls is given here. Square brackets hold non-standard residues; d marks the D form. Peptide text beside a SMILES is read from it. * marks the point of attachment. Nle = CCCC[C@H](N)C(=O)O; Bz = O=C(c1ccccc1)*

Columns and labels:
Dengue virus [1] = experiment: Inhibition of Dengue virus NS2B-NS3 protease expressed in Escherichia coli BL 21 (DE3) using Abz-Nle-Lys-Arg-Arg-Ser-3-(NO2)Tyr as substrate at 50 uM after 15 mins
Dengue virus [2] = experiment: Competitive inhibition of Dengue virus NS2B-NS3 protease expressed in Escherichia coli BL 21 (DE3) using Abz-Nle-Lys-Arg-Arg-Ser-3-(NO2)Tyr as substrate by Cornish-Bowden plot analysis
In short: (§1)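 DEN2 NS2B–NS3 FRET assay run at inhibitor 0–6 μM (prior-series compounds 5–50 μM) and substrate 50, 100, 150 and 200 μM, in triplicate, with inner-filter correction. Ki from Dixon plots (1/v vs [I]) and Ki′ from Cornish-Bowden plots (S/v vs [I]). Inhibition mode assigned from these plots.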

[3] = molecular target: Prothrombin (Homo sapiens) (UniProt P00734); experiment: Inhibition of thrombin (unknown origin) using Boc-Val-Pro-Arg-AMC as substrate at 25 uM after 10 mins by continuous fluorimetric assay
In short: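 Thrombin (10 nM) preincubated 15 min with inhibitor (25 μM final) in 50 mM Tris-HCl pH 7.5, 150 mM NaCl, 0.05% Tween 20. Boc-Val-Pro-Arg-AMC then added to 50 μM (Km 16 μM). Fluorescence (ex 355 nm, em 460 nm) followed for 10 min as slope. Triplicate; percent inhibition versus no-inhibitor control.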

[4] = Inhibition of Dengue virus NS2B-NS3 protease expressed in Escherichia coli BL 21 (DE3) using Abz-Nle-Lys-Arg-Arg-Ser-3-(NO2)Tyr as substrate assessed as enzyme-substrate-inhibitor complex by Cornish-Bowden plot analysis; in short: as §1
dengue virus type 2 [5] = experiment: Antiviral activity against Dengue virus 2 infected in human Huh-7 cells assessed as inhibition of virus-induced plaque formation at 50 uM after 48; assay type: functional, organism-based
In short: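 Huh-7 cells seeded in 12-well plates and pretreated with compound (50 μM) for 4 h. Infected for 1 h with dengue reporter virus (MOI 5) in the presence of compound, then medium replaced with compound-containing DMEM. Supernatant harvested at 48 h and filtered. Titer determined by plaque assay on Vero cells. Mean ± SD of three independent experiments.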

[6] = Inhibition of Dengue virus NS2B-NS3 protease expressed in Escherichia coli BL 21 (DE3) using Abz-Nle-Lys-Arg-Arg-Ser-3-(NO2)Tyr as substrate assessed as enzyme-inhibitor complex by Cornish-Bowden plot analysis; settings: in the assay text read “Dixon plot” for “Cornish-Bowden plot”; in short: as §1
Huh-7 = experiment: Cytotoxicity against human HuH7 cells at <50 uM after 48 hrs by firefly reporter assay; assay type: cell-based; settings: huh-7, 48 h
In short: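 Uninfected Huh-7 cells stably expressing firefly luciferase, seeded 5000/well and incubated overnight at 37 °C. Compound added at 1.56–50 μM, plus 100, 200 and 400 μM, then incubated as for infected cells (further 48 h after the 4 h point). Firefly luminescence read with 70 μM luciferin and 2 mM ATP. Mean of three wells as percent of DMSO control.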

West Nile virus = experiment: Inhibition of West Nile virus NS2B-NS3 protease expressed in Escherichia coli BL 21 (DE3) using Abz-Gly-Leu-Lys-Arg-Gly-Gly-3-(NO2)Tyr as substrate at 50 uM after 15 mins
[7] = Inhibition of Dengue virus NS2B-NS3 protease expressed in Escherichia coli BL 21 (DE3) using Abz-Nle-Lys-Arg-Arg-Ser-3-(NO2)Tyr as substrate after 15 mins
[8] = Permeability of the compound by PAMPA; assay type: ADME; settings: read-out: permeability
In short: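 PAMPA with precoated trilayer lipid/oil/lipid membranes, donor wells holding 200 μM compound in PBS pH 7.4 (2% DMSO final), in triplicate. Incubated 5 h at room temperature. Donor and acceptor concentrations determined by UV plate reader or HPLC-UV against calibration curves. Pe and mass retention R calculated.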

dengue virus type 2 [9] = experiment: Antiviral activity against Dengue virus 2 infected in human Huh-7 cells assessed as inhibition of viral replication after 48 hrs by luciferase reporter gene assay; assay type: functional, organism-based; settings: Huh-7, 48 h
In short: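 Huh-7 cells seeded 5000/well, incubated overnight at 37 °C, then given compound (1.56–50 μM final, 2-fold series in DMEM with 10% FCS). Dengue 2 renilla luciferase reporter virus (MOI 10) added 4 h later. After 48 h at 37 °C, cells lysed and renilla luminescence read with coelenterazine. At least four wells per concentration, expressed relative to DMSO control. EC50 by nonlinear regression.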

Dengue virus [10] = experiment: Mixed type inhibition of Dengue virus NS2B-NS3 protease expressed in Escherichia coli BL 21 (DE3) using Abz-Nle-Lys-Arg-Arg-Ser-3-(NO2)Tyr as substrate by Cornish-Bowden plot analysis; in short: as §1

SMILES | inhibition (Dengue virus [1]) | inhibition (Dengue virus [2]) | inhibition [3] | Ki [4] | inhibition (dengue virus type 2 [5]) | Ki [6] | Activity (Huh-7) | inhibition (West Nile virus) | IC50 [7] | Papp [8] | EC50 (dengue virus type 2 [9]) | inhibition (Dengue virus [10])
CCCC[C@H](NC(=O)[C@H](CCCCN)NC(=O)[C@H](CCCNC(=N)N)NC(=O)c1cccs1)C(N)=O | 71.1% | Active | inactive | > 50 µM | inactive | 14.5 µM | Non-toxic | 14.7% | 14.1 µM |  |  | 
CCCC[C@H](NC(=O)[C@H](CCCCN)NC(=O)[C@H](CCCNC(=N)N)NC(=O)/C=C/c1ccccc1)C(N)=O | 82.9% | Active | inactive | > 50 µM |  | 6.9 µM | Non-toxic | 13.8% | 10.5 µM | 12.6 nm/s |  | 
CCCC[C@H](NC(=O)[C@H](CCCCN)NC(=O)[C@H](CCCNC(=N)N)NC(=O)c1ccc(/C=C2\SC(=O)N(Cc3ccc(C)cc3)C2=O)cc1)C(N)=O | 97.6% | Active | 9.3% | > 10 µM |  | 3.1 µM |  | 66.7% | 4.8 µM |  |  | 
CCCC[C@H](NC(=O)[C@H](CCCCN)NC(=O)[C@H](CCCNC(=N)N)NC(=O)c1ccc(/C=C2\SC(=S)N(CCCC)C2=O)cc1)C(N)=O | 97.3% | Active | 11.3% | > 10 µM |  | 4.7 µM |  | 64.7% | 6.2 µM | 16.1 nm/s | 35.5 µM | 
CCCC[C@H](NC(=O)[C@H](CCCCN)NC(=O)[C@H](CCCNC(=N)N)NC(=O)c1ccc(/C=C2\SC(=S)N(C3CCCC3)C2=O)cc1)C(N)=O | 99.8% | Active | inactive | > 10 µM |  | 3.6 µM |  | 97.7% | 6.1 µM | 23.1 nm/s | 30.3 µM | 
C=CCN1C(=O)/C(=C/c2ccc(C(=O)N[C@@H](CCCNC(=N)N)C(=O)N[C@@H](CCCCN)C(=O)N[C@@H](CCCC)C(N)=O)cc2)SC1=S | 96% |  | inactive |  |  |  | Non-toxic | 54.6% |  | 4.2 nm/s | 31.3 µM | 
CCCC[C@H](NC(=O)[C@H](CCCCN)NC(=O)[C@H](CCCNC(=N)N)NC(=O)c1ccc(/C=C2\SC(=O)N(CCCC)C2=O)cc1)C(N)=O | 100% | Active | 18.4% | > 10 µM |  | 3.4 µM |  | 52.4% | 3.5 µM | 11.8 nm/s | > 50 µM | 
CCCC[C@H](NC(=O)[C@H](CCCCN)NC(=O)[C@H](CCCNC(=N)N)NC(=O)c1ccc(/C=C(\C#N)C(=O)NC2CC2)cc1)C(N)=O | 88.5% | Active | 13.4% | > 50 µM | inactive | 4 µM | Non-toxic | 28% | 5.3 µM | 11.1 nm/s |  | 
CCCC[C@H](NC(=O)[C@H](CCCCN)NC(=O)[C@H](CCCNC(=N)N)NC(=O)c1ccc(/C=C2\SC(=O)N(CCOC(C)=O)C2=O)cc1)C(N)=O | 97.6% | Active | 16.8% | > 10 µM |  | 3.6 µM |  | 41.4% | 4.8 µM |  |  | 
CCCC[C@H](NC(=O)[C@H](CCCN)NC(=O)[C@H](CCCNC(=N)N)NC(=O)c1ccc(/C=C2\SC(=O)N(Cc3ccccc3)C2=O)cc1)C(N)=O | 74.5% |  | 14.3% |  | inactive |  | Non-toxic | 45% |  |  | 26.8 µM | 
CCCC[C@H](NC(=O)[C@H](CCCCN)NC(=O)[C@H](CCCNC(=N)N)NC(=O)c1ccccc1)C(N)=O (Bz-Arg-Lys-[Nle]-NH2) | 68.1% | Active | 5.5% | > 50 µM |  | 11.2 µM | Non-toxic | 7.7% | 13.3 µM |  |  | 
CCCC[C@H](NC(=O)[C@H](CCCCN)NC(=O)[C@H](CCCNC(=N)N)NC(=O)c1ccc(/C=C/C(N)=O)cc1)C(N)=O | 84.6% | Active | inactive | > 50 µM |  | 8.2 µM | Non-toxic | 15.6% | 6.4 µM |  |  | 
CCCC[C@H](NC(=O)[C@H](CCCCN)NC(=O)[C@H](CCCNC(=N)N)NC(=O)c1ccc(/C=C2\SC(=O)N(Cc3ccc(F)cc3)C2=O)cc1)C(N)=O | 99.4% |  | 20.3% | 5.2 µM |  | 1.5 µM |  | 63.7% | 2.9 µM | 4.3 nm/s |  | Active
CCCC[C@H](NC(=O)[C@H](CCCCN)NC(=O)[C@H](CCCNC(=N)N)NC(=O)c1ccc(/C=C2\SC(=O)N(Cc3ccc(OC)cc3)C2=O)cc1)C(N)=O | 97% | Active | 12.3% | > 10 µM |  | 2.2 µM |  | 47.2% | 3.3 µM |  |  | 
CCCC[C@H](NC(=O)[C@H](CCCCN)NC(=O)[C@H](CCCNC(=N)N)NC(=O)c1ccc(/C=C2\SC(=O)N(C3CCCCC3)C2=O)cc1)C(N)=O | 98.4% | Active | 9.1% | > 10 µM |  | 2.3 µM |  | 51.1% | 3.4 µM | 16.9 nm/s |  | 
